Screening data: PubChem, Broad Institute
PGC1a acetyl up: compounds raising PGC1a acetylation signal, primary screen, PGC1a modulator project, cell-based, U2OS, AlphaScreen, signal-increasing mode | actives 0.21% (n = 350,000) | activation, % at 15.6 µM | overnight;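 active = every replicate reaching activation of at least 50%, whatever the mean replicate activation; inconclusive = replicates that disagree or another doubt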;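 note: hits raise the AlphaScreen acetylation signal above neutral controls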
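System: flag-PGC1a/GCN5 U2OS cells / Input: 7000 cells/well / Compound: single test concentration per compound / Incubation: overnight compound treatment, 37 °C / Technique: AlphaScreen on lysates with anti-acetyl-lysine antibody, acceptor and donor beads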
Hep G6PC suppr: suppressors of forskolin-stimulated G6PC mRNA, dose response, PGC-1a acetylation activator project, cell-based, hepatocytes, RT-qPCR, cherry-picked samples | shares compounds with PGC1a acetyl up | G6PC suppression (normalized activity, % of positive control; higher = more suppression), % at 26 µM | 240 tested, under 10 active | AID 743463, 2014 | primary mouse hepatocytes;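 active = dose curves showing G6PC suppression whose half-maximal dose is at most twice the top valid dose; inconclusive = flat curves with moderate negative activity, or unreliable fits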;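 note: G6PC expression relative to GAPDH housekeeping gene as delta delta Ct; 0% = median of neutral control wells and 100% = median of positive control wells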
Hep PCK1 suppr: suppression of PCK1 mRNA in primary hepatocytes, dose response, PGC-1a acetylation activator project, cell-based, primary mouse hepatocytes, RT-qPCR, cherry-pick | PCK1 expression decrease, unspecified at 26 µM | shares compounds with PGC1a acetyl up | 230 tested, under 10 active | forskolin-stimulated;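 active = compounds lowering PCK1 expression whose fitted half-maximal concentration is at most twice the top tested dose; inconclusive = flat fit with moderate opposite-direction effect, or poor fit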;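 note: values are delta delta Ct of PCK1 relative to GAPDH; higher delta delta Ct means lower PCK1 expression so positive values indicate hits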
PGC1a hep suppr: suppression of PGC-1a mRNA in primary hepatocytes, dose response, PGC-1a acetylation activator project, cell-based, primary mouse hepatocytes, RT-qPCR, cherry-pick | PGC-1a mRNA qPCR, forskolin; top dose 26 µM | AID 743467, 2014 | max activity (PGC-1a expression decrease), % | 240 tested, under 10 active | shares compounds with PGC1a acetyl up;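 active = compound lowering PGC-1a expression with fitted half-maximal concentration at most twice its top tested dose; inconclusive = flat curve with moderate opposite-direction effect, or poor fit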;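 note: 0% = neutral control wells median and 100% = positive control wells median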
Numbers without * were called inactive; ? = inconclusive; / = no result given; [ ] = dose if it differs, or a comment. The list is a sample of the results.

SMILES	PGC1a acetyl up	Hep G6PC suppr	Hep PCK1 suppr	PGC1a hep suppr
O=C(OCc1nc(-c2ccccc2)oc1COC(=O)c1ccco1)c1ccco1	-44	/	/	/
Cc1nc(C(C)N(C)Cc2nc(-c3ccc4c(c3)OCO4)no2)c(C)s1 (centres undefined)	-97	/	/	/
C=CC(=O)N1C/C(=C/c2ccccc2)C(=O)/C(=C\c2ccccc2)C1	-73	/	/	/
COc1ccc(-c2[nH]ncc2-c2ccc3c(c2)OCCO3)c(O)c1	-53	/	/	/
Cc1cc(C)n(CCc2nc3c4ccccc4n(CC#N)c(=O)n3n2)n1	-41	/	/	/
COc1ccc(CN(CCC(C)C)S(=O)(=O)c2ccccc2Br)cc1	74*	/	51	99
COc1ccc2c3c([nH]c2c1)[C@H](CO)N(C(=O)c1ccncc1)CC31CN(C(=O)c2ccncc2)C1	-53	/	/	/
CC(C)C(=O)Nc1cccc(NC(=S)NC(=O)c2ccc([N+](=O)[O-])cc2)c1	-48	/	/	/
COCC(=O)Nc1ccc2c(c1)OC[C@@H](C)N(C(=O)c1ccccn1)C[C@@H](C)[C@@H](OC)CN(C)C2=O	-49	/	/	/
Cc1cc(C)c2c(-n3cccc3)c(C(=O)NNS(=O)(=O)c3ccccc3)sc2n1	173*	/	/	?
Cc1nnc(NCc2ccccc2)c2ccccc12	?	/	11	84
CN(C[C@H]1N[C@@H](CO)[C@@H]1c1ccc(C2=CCCC2)cc1)C(=O)c1cccc(F)c1	-76	/	/	/
Cc1cc(N2CCN(C)CC2)nc(=S)[nH]1	-53	/	/	/
Cn1cccc1CC(=O)N/N=C/c1cc([N+](=O)[O-])ccc1Cl	-46	/	/	/
CCOC(=O)CS(=O)(=O)c1nc(-c2ccccc2)cc(C(F)(F)F)n1	-58	/	/	/
O=C(CSc1nnc(-c2ccco2)n1-c1ccccc1)Nc1c(Cl)cc(Cl)cc1C(=O)O	-52	/	/	/
Cc1ccc(Cl)cc1NC(=O)Cn1nc(-c2cccs2)ccc1=O	-40	-7	-25	17
CCOC(=O)C(=CNc1ccc(C)cc1C)C(=O)OCC	-41	/	/	/
CC(C)n1c(N2CCN(CC(=O)NCc3cccs3)CC2)nc2ccccc21	/	35	26	68
CCOC(=O)Cn1cnc2scc(-c3ccccc3)c2c1=O	-43	/	/	/
C[C@@H]1CCCCO[C@H](CN(C)C(=O)NC2CCCCC2)[C@@H](C)CN([C@@H](C)CO)C(=O)c2cc(NC(=O)NC3CCCCC3)ccc2O1	-45	/	/	/
Cc1ccc(-n2c(SCC(N)=O)nnc2-c2ccc(S(=O)(=O)N3CCCCC3)cc2)c(C)c1	63*	/	/	/
COc1ccc(N(C(=O)c2snc(C(N)=O)c2N)C(C(=O)NC2CCCCC2)c2ccc(C)o2)cc1 (centres undefined)	62*	-14	-45	37
Cc1noc(C)c1S(=O)(=O)Nc1cccc2c1O[C@@H](CN(C)Cc1ccncc1)[C@@H](C)CN([C@@H](C)CO)C2=O	-51	/	/	/
COc1ccc(CN2CCn3ncc(C(=O)Nc4ccccc4)c3C2=O)cc1	-129	88	39	53
SMILES	PGC1a acetyl up	Hep G6PC suppr	Hep PCK1 suppr	PGC1a hep suppr
O=[N+]([O-])c1ccccc1-c1ccc(C(=S)N2CCN(c3ccccc3)CC2)o1	-41	/	/	/
Cn1nc(C(C)(C)C)cc1NC(=O)C1(C)CCN1C(=O)C1(c2ccccc2)CCCC1 (centres undefined)	-55	/	/	/
Cc1nc2ccccn2c1C(=O)/C=C/c1ccc(F)cc1	-41	/	/	/
NCCCn1c(C(=O)c2cc(Cl)c(N)c(Cl)c2)c2ccc([N+](=O)[O-])cc2[n+]1[O-]	-54	/	/	/
CSc1nsc(SC)c1NC(=O)Nc1ccccc1C	-103	-16	21	56
O=C(NCC[C@@H]1CC[C@H](NS(=O)(=O)Cc2ccccc2)[C@H](CO)O1)C1CCC1	-61	/	/	/
Cc1ccc(-c2n[nH]c(=S)n2/N=C/c2cccn2C)cc1	-50	/	/	/
Cc1ccc2oc(-c3ccc(NC(=O)c4cccnc4)cc3)nc2c1	73*	5	-7	83
O=C(c1ccccc1Nc1ccc(SC(F)F)cc1)N1CCCCCC1	53*	-38	11	84
Nc1cc2nsnc2cc1Br	-60	/	/	/
COC(=O)[C@H](Cc1ccccc1)N(C)S(=O)(=O)c1cccc(S(=O)(=O)N(C)[C@@H](Cc2ccccc2)C(=O)OC)c1	?	-83	/	?
Cc1ccc(S(=O)(=O)N2CCCCC2C(=O)O)cc1 (centres undefined)	-41	/	/	/
COC(=O)c1c(C)oc(C)c1S(=O)(=O)Nc1ccccc1	-50	/	/	/
COc1ccc(-c2cnc3c(c2)C(=O)N([C@H](C)CO)C[C@@H](C)[C@H](CN(C)C(=O)C2CCC2)O3)cc1	-56	/	/	/
C/C(=N/NC(=O)CNC(=O)c1cccnc1)c1ccc([N+](=O)[O-])cc1	-43	/	/	/
Cc1ccccc1S(=O)(=O)N[C@H]1CC[C@H](CCn2cc(Cc3ccccc3)nn2)O[C@@H]1CO	-61	/	/	/
Cc1ccc(S(=O)(=O)Nc2ccccc2C(=O)NCc2cccnc2)cc1	-91	/	/	/
COc1ccc(OCCc2nnc(N)s2)cc1	-43	/	/	/
CC(=O)c1coc2c1cc(O)c1ccccc12	63*	/	/	/
C[C@H]1CN([C@@H](C)CO)C(=O)c2cccc(NC(=O)Nc3cccc4ccccc34)c2O[C@H]1CN(C)Cc1ccc(C(=O)Nc2ccccc2N)cc1	81*	-38	-11	-13
Cc1ccc(N2C(=O)c3ccccc3NC2C(C)Cc2ccc3c(c2)OCO3)cc1 (centres undefined)	-40	/	/	/
O=C(c1cccs1)N1CCN(c2nnc(-c3ccccc3)c3ccccc23)CC1	69*	19	-6.8[8 µM]	34
CCOc1ccc(N(C)S(=O)(=O)c2cc(-c3cc(C)no3)ccc2OC)cc1	54*	23	61	57
Fc1ccc(-c2nn3c(C4COc5ccccc5O4)nnc3s2)cc1 (centres undefined)	55*	39	-36	79
C[C@H]1CN([C@@H](C)CO)S(=O)(=O)c2ccc(C#CCN(C)C)cc2O[C@@H]1CN(C)Cc1ccc2c(c1)OCO2	?	304	132	45
SMILES	PGC1a acetyl up	Hep G6PC suppr	Hep PCK1 suppr	PGC1a hep suppr
COc1ccc(OC)c(CNS(=O)(=O)c2cc(-c3cc(C)no3)ccc2OC)c1	-51	/	/	/
O=C(Nc1ccc(C(F)(F)F)cc1)N1C[C@@H]2N[C@H](C1)C2c1ccc(/C=C/c2ccccc2)cc1 (some centres undefined)	-73	/	/	/
CN(c1ncnc(N)c1[N+](=O)[O-])C1CCS(=O)(=O)C1 (centres undefined)	-58	/	/	/
CC1CCCC(C)N1C(=S)NCc1ccco1 (centres undefined)	-47	/	/	/
CCCCOc1ccc(/C=C/C(=O)OCC(=O)c2c(N)n(C)c(=O)n(C)c2=O)cc1OCC	-47	/	/	/
C[C@@H]1CN([C@@H](C)CO)C(=O)Cc2cc(NC(=O)Cc3ccccc3)ccc2O[C@H]1CN(C)C(=O)Nc1ccccc1	-49	-3[23.5 µM]	17[23.5 µM]	32
COc1cccc(NC(=O)N2CCN(c3cccc(C)c3)C(C)C2)c1 (centres undefined)	-45	/	/	/
C=CCn1c(C)cc(C(=O)Cn2ncc(Cl)c(Cl)c2=O)c1C	-41	/	/	/
Cc1ccc(NC(=O)c2sccc2SCc2cccc(C(F)(F)F)c2)cc1	?	-22	76	141
C[C@@H](C(=O)Nc1nc2ccc(F)cc2s1)N1C(=O)C2CC=CCC2C1=O (some centres undefined)	-47	/	/	/
CN1CCN(C(=O)c2sc(=S)n(-c3ccccc3)c2N)CC1	-63	/	/	/
